Active and inactive are the calls of the source. The calls are words filed in the database; no cut-off is given here.
Columns and labels:
[1] = Down regulation of NFkappaB p65 expression in LPS/IFNgamma-induced mouse RAW264.7 cells at 10 uM incubated for 20 hrs followed by LPS/IFNgamma stimulation and measured after 4 hrs by Western blot analysis; details: raw264.7, 24 h
Method in brief: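 RAW264.7 cells treated and NF-κB p65 protein measured by western blot with p65 antibody (1:2500), β-actin loading control, HRP secondary and chemiluminescent detection.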

[2] = target: Protein cereblon/Histone deacetylase 3 (Mus musculus) (UniProt O88895+Q8C7D2); test: Protac activity at CRBN/HDAC3 in mouse RAW264.7 cells assessed as induction of HDAC3 degradation at 10 uM by Western blot analysis; type: cell-based
Chain of Protein cereblon/Histone deacetylase 3 (Mus musculus) (O88895 whole entry, looked up): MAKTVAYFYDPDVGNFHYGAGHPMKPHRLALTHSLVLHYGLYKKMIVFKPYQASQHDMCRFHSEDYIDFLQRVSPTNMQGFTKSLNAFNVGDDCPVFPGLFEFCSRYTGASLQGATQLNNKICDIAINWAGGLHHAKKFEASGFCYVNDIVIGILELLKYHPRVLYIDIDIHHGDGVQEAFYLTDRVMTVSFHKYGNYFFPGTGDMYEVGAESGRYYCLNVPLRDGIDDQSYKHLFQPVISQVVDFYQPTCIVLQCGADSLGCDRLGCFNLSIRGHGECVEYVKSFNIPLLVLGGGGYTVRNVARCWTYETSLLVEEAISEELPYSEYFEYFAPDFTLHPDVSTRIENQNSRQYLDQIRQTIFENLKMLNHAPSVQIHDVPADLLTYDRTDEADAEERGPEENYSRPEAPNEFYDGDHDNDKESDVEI
Chain of Protein cereblon/Histone deacetylase 3 (Mus musculus) (Q8C7D2 whole entry, looked up): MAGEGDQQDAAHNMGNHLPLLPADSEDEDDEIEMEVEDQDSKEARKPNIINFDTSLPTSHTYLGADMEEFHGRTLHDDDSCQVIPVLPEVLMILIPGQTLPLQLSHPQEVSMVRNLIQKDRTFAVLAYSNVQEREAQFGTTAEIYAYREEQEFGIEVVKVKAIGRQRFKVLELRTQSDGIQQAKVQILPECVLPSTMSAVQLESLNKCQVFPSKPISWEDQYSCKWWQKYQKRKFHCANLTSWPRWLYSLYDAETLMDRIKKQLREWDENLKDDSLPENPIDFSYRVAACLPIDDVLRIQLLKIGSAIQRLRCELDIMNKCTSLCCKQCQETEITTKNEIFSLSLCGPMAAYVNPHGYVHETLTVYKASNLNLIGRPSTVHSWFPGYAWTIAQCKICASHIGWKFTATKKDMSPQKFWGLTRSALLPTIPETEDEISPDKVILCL
Method in brief: (§1)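 RAW264.7 macrophages treated at 10 µM. Cells lysed in ice-cold HEPES/MgCl2/EDTA/0.5% Triton X-100 with protease inhibitors, protein by BCA, 4–12% Bis-Tris SDS-PAGE, PVDF transfer. Probed with HDAC1, HDAC2 or HDAC3 antibodies (1:2000) and β-actin, then HRP secondary and chemiluminescence. Bands quantified by densitometry as fold of untreated control, mean ± SD of 2 independent experiments.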

[3] = Cytotoxicity against mouse RAW264.7 cells assessed as cell survival up to 10 uM measured after 24 hrs by MTS assay relative to control; type: cell-based; details: read-out: Survival
Method in brief: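 RAW264.7 macrophages (ATCC, passage 5–16) grown in DMEM GlutaMAX with 10% heated FBS at 37 °C, 5% CO2. Cells seeded at 25,000 cells/cm2 and treated the next day in fresh medium with compound up to 10 μM for 24 h at 37 °C. CellTiter 96 AQueous One (MTS) reagent added for 2 h at 37 °C in the dark, absorbance read at 490 nm, expressed as % of control.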

Histone deacetylase 2 = Histone deacetylase 2 (Homo sapiens, UniProt Q92769); test: Inhibition of recombinant human full-length C-terminal FLAG-tagged HDAC2 expressed in baculovirus infected Sf9 insect cells using Boc-Lys(epsilon-Ac)-AMC as substrate measured after 90 mins by fluorescence assay
Chain of Histone deacetylase 2 (Q92769 whole entry, the tested form may be a part): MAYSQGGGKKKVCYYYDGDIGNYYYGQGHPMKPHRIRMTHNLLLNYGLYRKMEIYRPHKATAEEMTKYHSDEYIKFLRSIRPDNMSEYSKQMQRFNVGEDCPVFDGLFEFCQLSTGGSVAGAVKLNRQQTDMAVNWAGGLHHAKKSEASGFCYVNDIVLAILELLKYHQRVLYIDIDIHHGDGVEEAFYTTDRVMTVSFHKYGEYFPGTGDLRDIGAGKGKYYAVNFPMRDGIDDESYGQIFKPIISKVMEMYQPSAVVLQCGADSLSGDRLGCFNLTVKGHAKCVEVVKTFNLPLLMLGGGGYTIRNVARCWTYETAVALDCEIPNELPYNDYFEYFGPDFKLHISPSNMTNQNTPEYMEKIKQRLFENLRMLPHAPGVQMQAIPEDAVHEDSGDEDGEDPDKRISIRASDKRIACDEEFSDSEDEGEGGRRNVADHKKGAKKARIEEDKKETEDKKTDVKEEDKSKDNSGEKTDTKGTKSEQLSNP

Histone deacetylase 1 = Histone deacetylase 1 (Homo sapiens, UniProt Q13547); test: Inhibition of recombinant human C-terminal His/FLAG-tagged HDAC1 (1 to 482 residues) expressed in Sf9 insect cells using Boc-Lys(epsilon-Ac)-AMC as substrate measured after 90 mins by fluorescence assay
Chain of Histone deacetylase 1 (Q13547 whole entry, the tested form may be a part): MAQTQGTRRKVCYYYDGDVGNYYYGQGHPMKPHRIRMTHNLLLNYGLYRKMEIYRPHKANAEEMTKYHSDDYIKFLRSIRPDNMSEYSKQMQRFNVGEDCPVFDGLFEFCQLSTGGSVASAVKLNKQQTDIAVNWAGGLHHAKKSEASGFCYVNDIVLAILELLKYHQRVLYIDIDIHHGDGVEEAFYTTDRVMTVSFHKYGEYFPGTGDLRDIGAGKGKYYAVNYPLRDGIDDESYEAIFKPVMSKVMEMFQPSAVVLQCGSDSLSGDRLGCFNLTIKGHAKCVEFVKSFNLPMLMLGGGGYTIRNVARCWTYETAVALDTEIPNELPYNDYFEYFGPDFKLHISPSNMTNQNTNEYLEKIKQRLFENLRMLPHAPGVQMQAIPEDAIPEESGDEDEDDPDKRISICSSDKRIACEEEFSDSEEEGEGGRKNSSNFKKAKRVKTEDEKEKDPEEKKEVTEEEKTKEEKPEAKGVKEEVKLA

[4] = target: Protein cereblon/Histone deacetylase 1 (Mus musculus) (UniProt O09106+Q8C7D2); test: Protac activity at CRBN/HDAC1 in mouse RAW264.7 cells assessed as induction of HDAC1 degradation at 10 uM by Western blot analysis; type: cell-based; method in brief: as §1
Chain of Protein cereblon/Histone deacetylase 1 (Mus musculus) (O09106 whole entry, looked up, the tested form may be a part): as the sequence (Q13547 whole entry, the tested form may be a part) above, with R8K, D399E, E424D counted along it
Chain of Protein cereblon/Histone deacetylase 1 (Mus musculus) (Q8C7D2 whole entry, looked up, the tested form may be a part): as the sequence (Q8C7D2 whole entry, looked up) above

[5] = target: Histone deacetylase 3/Nuclear receptor corepressor 2 (HDAC3/NCoR2) (Homo sapiens, UniProt O15379); test: Inhibition of human recombinant C-terminal His-tagged HDAC3 (1 to 428 residues)/N-terminal GST-tagged NCOR2 (395 to 489 residues) expressed in baculovirus infected Sf9 insect cells using Boc-Lys(epsilon-Ac)-AMC as substrate measured after 90 mins by fluorescence assay
Chain of Histone deacetylase 3/Nuclear receptor corepressor 2 (HDAC3/NCoR2) (O15379 whole entry, the tested form may be a part): as the sequence (O88895 whole entry, looked up) above, with S241N counted along it
Chain of Histone deacetylase 3/Nuclear receptor corepressor 2 (HDAC3/NCoR2) (Q9Y618 whole entry, further chain, the tested form may be a part): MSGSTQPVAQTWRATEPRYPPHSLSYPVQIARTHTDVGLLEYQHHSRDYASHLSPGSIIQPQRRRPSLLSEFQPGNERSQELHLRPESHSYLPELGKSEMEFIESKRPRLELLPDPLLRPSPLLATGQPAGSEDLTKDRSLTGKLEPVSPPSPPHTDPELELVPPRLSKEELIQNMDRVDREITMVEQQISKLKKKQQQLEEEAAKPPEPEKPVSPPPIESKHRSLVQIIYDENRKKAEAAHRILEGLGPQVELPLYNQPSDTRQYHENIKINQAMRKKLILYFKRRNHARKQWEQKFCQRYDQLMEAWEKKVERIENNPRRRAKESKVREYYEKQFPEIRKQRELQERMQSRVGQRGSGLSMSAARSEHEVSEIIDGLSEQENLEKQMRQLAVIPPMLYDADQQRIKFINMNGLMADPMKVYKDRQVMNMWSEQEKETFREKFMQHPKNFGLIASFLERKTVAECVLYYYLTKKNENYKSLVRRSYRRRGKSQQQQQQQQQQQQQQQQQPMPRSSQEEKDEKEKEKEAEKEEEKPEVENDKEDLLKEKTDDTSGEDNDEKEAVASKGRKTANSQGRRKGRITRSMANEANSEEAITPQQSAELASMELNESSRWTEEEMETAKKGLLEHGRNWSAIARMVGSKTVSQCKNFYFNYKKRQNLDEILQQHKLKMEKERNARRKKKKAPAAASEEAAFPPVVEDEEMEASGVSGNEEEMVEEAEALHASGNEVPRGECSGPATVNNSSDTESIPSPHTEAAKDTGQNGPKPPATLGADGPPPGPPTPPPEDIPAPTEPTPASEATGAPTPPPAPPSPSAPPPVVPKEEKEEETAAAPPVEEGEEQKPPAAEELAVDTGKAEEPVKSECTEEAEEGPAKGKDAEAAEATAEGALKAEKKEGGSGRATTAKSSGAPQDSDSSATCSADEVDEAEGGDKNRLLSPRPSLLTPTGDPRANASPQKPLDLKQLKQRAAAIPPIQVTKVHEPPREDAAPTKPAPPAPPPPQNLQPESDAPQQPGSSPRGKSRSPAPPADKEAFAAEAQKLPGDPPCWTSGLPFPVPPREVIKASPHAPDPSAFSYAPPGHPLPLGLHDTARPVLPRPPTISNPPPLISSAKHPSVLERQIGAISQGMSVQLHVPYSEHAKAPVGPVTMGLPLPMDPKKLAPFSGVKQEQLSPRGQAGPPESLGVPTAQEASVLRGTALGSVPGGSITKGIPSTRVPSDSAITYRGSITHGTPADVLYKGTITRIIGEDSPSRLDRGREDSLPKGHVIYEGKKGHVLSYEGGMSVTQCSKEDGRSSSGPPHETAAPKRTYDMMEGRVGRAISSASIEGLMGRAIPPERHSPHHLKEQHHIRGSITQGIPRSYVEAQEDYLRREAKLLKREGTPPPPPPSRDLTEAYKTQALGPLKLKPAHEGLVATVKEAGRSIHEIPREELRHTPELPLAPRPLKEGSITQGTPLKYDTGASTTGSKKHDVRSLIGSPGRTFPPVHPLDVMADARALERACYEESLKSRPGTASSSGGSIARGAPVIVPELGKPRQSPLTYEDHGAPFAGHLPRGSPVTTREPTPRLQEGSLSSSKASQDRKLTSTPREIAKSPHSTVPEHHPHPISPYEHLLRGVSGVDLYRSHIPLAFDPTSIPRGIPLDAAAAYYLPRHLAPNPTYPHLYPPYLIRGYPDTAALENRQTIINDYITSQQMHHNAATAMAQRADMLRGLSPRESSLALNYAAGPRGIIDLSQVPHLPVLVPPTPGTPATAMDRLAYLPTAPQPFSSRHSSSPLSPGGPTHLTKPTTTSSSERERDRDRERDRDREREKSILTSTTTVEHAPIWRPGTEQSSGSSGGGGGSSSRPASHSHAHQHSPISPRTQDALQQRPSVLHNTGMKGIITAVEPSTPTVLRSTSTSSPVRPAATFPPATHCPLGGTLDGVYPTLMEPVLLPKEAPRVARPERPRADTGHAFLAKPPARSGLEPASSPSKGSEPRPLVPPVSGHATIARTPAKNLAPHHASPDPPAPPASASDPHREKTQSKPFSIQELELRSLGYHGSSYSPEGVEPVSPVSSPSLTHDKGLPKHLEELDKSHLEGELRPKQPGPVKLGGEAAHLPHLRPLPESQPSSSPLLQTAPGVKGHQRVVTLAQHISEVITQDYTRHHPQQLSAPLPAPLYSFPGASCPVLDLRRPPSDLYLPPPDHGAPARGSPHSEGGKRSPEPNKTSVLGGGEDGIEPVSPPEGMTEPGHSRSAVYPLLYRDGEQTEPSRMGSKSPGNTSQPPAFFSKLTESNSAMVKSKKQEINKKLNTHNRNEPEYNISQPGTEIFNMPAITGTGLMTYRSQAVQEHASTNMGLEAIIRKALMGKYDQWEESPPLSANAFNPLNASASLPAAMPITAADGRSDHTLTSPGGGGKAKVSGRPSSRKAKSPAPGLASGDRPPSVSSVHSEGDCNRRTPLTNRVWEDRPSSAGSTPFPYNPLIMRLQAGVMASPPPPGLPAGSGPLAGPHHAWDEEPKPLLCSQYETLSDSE
Method in brief: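 Incubated with inhibitor dilutions (in 10% DMSO/buffer) and Boc-Lys(ε-Ac)-AMC, 90 min at 37 °C. Stopped with trypsin plus 200 µM vorinostat, 30 min at 37 °C.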

RAW264.7 = test: Cytotoxicity against mouse RAW264.7 cells assessed as reduction in cell proliferation at 3 uM measured after 24 hrs by MTS assay relative to control; type: cell-based; design: scale not given: the % may be the effect or the level left; details: raw264.7, 24 h
Method in brief: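 RAW264.7 cells (passage 5–16, DMEM GlutaMAX with 10% heated FBS, 37 °C, 5% CO2) seeded at 25,000 cells/cm2. Next day, medium swapped for fresh medium containing compound. After 24h, CellTiter 96 AQueous One (MTS) added, 2h at 37 °C in dark. Absorbance read at 490 nm and expressed as % of control.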

[6] = target: Protein cereblon/Histone deacetylase 2 (Mus musculus) (UniProt P70288+Q8C7D2); test: Protac activity at CRBN/HDAC2 in mouse RAW264.7 cells assessed as induction of HDAC2 degradation at 10 uM by Western blot analysis; type: cell-based; method in brief: as §1
Chain of Protein cereblon/Histone deacetylase 2 (Mus musculus) (P70288 whole entry, looked up): as the sequence (Q92769 whole entry, the tested form may be a part) above, with V289A, T477P, T480A counted along it
Chain of Protein cereblon/Histone deacetylase 2 (Mus musculus) (Q8C7D2 whole entry, looked up): as the sequence (Q8C7D2 whole entry, looked up) above

| Compound | Activity [1] | Activity [2] | viability at 24 h [3] [%] | IC50 (Histone deacetylase 2) [nM] | IC50 (Histone deacetylase 1) [nM] | Activity [4] | IC50 [5] [nM] | Activity (RAW264.7) [%] | Activity [6] |
| --- | --- | --- | --- | --- | --- | --- | --- | --- | --- |
| Nc1cccc2c1C(=O)N(C1CCC(=O)NC1=O)C2=O (centres undefined) [POMALIDOMIDE] | Toxic |  |  |  |  |  |  |  |  |
| Nc1ccccc1NC(=O)c1ccc(NC(=O)CCCNC(=O)CNc2cccc3c2C(=O)N(C2CCC(=O)NC2=O)C3=O)cc1 (centres undefined) |  | inactive | > 80 | 1500 | 320 | inactive | 560 |  |  |
| CC(=O)Nc1ccc(C(=O)Nc2ccccc2N)cc1 [TACEDINALINE] |  |  |  |  |  |  |  | 30 |  |
| Nc1ccccc1NC(=O)c1ccc(NC(=O)CCCCNc2cccc3c2C(=O)N(C2CCC(=O)NC2=O)C3=O)cc1 (centres undefined) |  |  | > 80 | 1000 | 420 | inactive | 1000 |  |  |
| Nc1ccccc1NC(=O)c1ccc(NC(=O)CCCCCNc2cccc3c2C(=O)N(C2CCC(=O)NC2=O)C3=O)cc1 (centres undefined) |  |  | > 80 | 970 | 220 | inactive | 540 |  | Active |

Source: ChEMBL document CHEMBL4706593, “Induced protein degradation of histone deacetylases 3 (HDAC3) by proteolysis targeting chimera (PROTAC)” (Eur J Med Chem, 2020)
